Inhibition and Km data for three compounds are collected here from ChEMBL document CHEMBL1130251, “Enzymatic properties of the unnatural beta-L-enantiomers of 2',3'-dideoxyadenosine and 2',3'-didehydro-2',3'-dideoxyadenosine” (J Med Chem, 1997).

The target in series [1] is T1, Adenosine deaminase (Bos taurus) (UniProt P56658).
T1 sequence (whole entry): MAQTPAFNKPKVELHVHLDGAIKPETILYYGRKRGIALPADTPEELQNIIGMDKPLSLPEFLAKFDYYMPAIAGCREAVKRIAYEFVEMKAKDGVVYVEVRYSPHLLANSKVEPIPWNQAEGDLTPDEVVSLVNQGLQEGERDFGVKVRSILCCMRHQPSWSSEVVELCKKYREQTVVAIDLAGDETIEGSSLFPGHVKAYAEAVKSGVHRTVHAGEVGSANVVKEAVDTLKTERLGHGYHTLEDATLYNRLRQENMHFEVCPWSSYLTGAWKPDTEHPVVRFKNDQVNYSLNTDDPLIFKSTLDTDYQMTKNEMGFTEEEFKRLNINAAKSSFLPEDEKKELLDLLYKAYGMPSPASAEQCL
Nature of the series: Inhibitory activity against bovine adenosine deaminase; very weak substrate or inhibitor. An outline of the steps:
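Adenosine deaminase (calf intestinal mucosa, type VIII) at 37 °C in 50 mM phosphate pH 7.5. Substrate tests used 20–80 μM nucleoside and 0.01–1 unit enzyme, with HPLC product analysis. Inhibition was read by UV spectrometry with adenosine 20–100 μM. Ki was taken from Lineweaver–Burk plots assuming competitive inhibition.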

Series [2] is described as follows: Inhibitory activity against purine nucleoside phosphorylases from human blood and calf spleen; NS, NI/Ino=nonsubstrate, noninhibitor/inhibitor. The class given is tissue-based. In a few lines:
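Purine nucleoside phosphorylase from calf spleen (0.18 unit·mL⁻¹) or human blood (9 units·mL⁻¹) at 37 °C in 50 mM phosphate pH 7.5. Substrate tests used 50 μM nucleoside. Inhibition used 40 μM inosine with 100 μM test compound. Reaction media were analysed by C-18 HPLC.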

Series [3] concerns Nc1ncnc2c1ncn2[C@H]1C=C[C@@H](CO)O1. As to the kind of experiment: Inhibitory activity against human deoxycytidine kinase. An outline of the steps: (§1)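 Recombinant human deoxycytidine kinase (expressed in E. coli, purified) at 37 °C. Monophosphate formation measured by C-18 HPLC. Km and Vm from Lineweaver–Burk plots.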
In series [4] the test system is Nc1ncnc2c1ncn2[C@H]1CC[C@@H](CO)O1. As to the kind of experiment: Inhibitory activity against Cytidine Kinase. An outline of the steps:
as §1

Chain of Deoxycytidine kinase (Homo sapiens), P27707 (P27707 whole entry): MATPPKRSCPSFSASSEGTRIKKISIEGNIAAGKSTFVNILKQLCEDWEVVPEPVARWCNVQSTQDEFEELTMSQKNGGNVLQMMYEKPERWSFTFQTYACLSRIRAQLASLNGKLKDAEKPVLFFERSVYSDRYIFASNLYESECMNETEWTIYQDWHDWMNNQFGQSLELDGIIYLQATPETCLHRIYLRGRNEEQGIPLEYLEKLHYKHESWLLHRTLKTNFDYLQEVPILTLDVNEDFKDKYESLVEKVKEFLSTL

With `Nc1ncnc2c1ncn2[C@H]1C=C[C@@H](CO)O1`, in series [1], the inhibition entry is “very weak substrate or inhibitor”. In addition, the Km (as a rule, the concentration of substrate that gives half-maximal velocity) in series [2] was “NS, NI/Ino”.
Regarding “Deoxycytidine kinase (Homo sapiens), P27707”, the Km stood at 620 µM in series [3] and 220 µM in series [4].
For `Nc1ncnc2c1ncn2[C@H]1CC[C@@H](CO)O1`, the Km result in series [2] is reported as “NS, NI/Ino”.
